Only some compounds are listed: those with a hit (about 3.2% of all), similar ones and a draw of the others.
DAX1 inh-1 – NR0B1 (DAX1) inhibition. P51843. HEK293 Gal4-DAX1 luciferase reporter, luminescence. inhibition, % at 6.75 µM. 0.99% of 340,000 active. AID 504766;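 active means inhibition above the mean over all tested compounds plus 3 SD, cut at about 4.2% in these data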;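 further: 0% = DAX1-transfected cells with DMSO and 100% = empty-vector control cells with DMSO; inhibition shows as a rise in luminescence from relieved DAX1 repression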
SMARCA2 act – SMARCA2 function activation, primary screen | MG213 cells, MMTV-luciferase reporter, dexamethasone, overnight | activation, % at 9.1 µM | 1% of 370,000 active | AID 652017; in the data active means activation above about 7.8%;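 further: 0% = vehicle wells and 100% = reference activator wells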
NR2E3 ag-1 – human photoreceptor-specific nuclear receptor agonism | inhibition of corepressor binding, % at 3.98 µM | CHO-S Gal4-NCOR/VP16-NR2E3 two-hybrid, luciferase | 0.35% of 360,000 active | Q9Y5X4 | AID 602229;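 active means inhibition above the mean of all tested compounds plus 3 SD, cut at about 70% in these data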;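 further: 0% = DMSO with NR2E3 transfected cells and 100% = cells lacking NR2E3 construct; higher means lower luciferase signal from less NR2E3 corepressor binding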
Target sequence (Q9Y5X4 whole entry, looked up, the tested form may be a part): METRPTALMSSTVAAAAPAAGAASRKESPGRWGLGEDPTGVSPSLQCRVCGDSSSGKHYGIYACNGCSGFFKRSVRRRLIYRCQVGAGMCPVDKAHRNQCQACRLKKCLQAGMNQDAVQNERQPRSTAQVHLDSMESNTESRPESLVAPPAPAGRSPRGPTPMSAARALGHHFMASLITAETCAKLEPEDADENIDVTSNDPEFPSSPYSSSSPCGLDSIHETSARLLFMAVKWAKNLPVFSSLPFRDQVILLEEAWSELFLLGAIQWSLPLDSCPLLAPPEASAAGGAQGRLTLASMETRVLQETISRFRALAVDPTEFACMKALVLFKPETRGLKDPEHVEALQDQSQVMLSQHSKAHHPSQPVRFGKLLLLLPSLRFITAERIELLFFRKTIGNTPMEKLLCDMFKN
JMJD2C inh – inhibitors of human GASC-1 (JMJD2C) demethylase; inhibition, % at 2.35 µM; GST-JMJD2C(1-420) H3K9me3 demethylation, DELFIA europium; 0.069% of 330,000 active;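 active means more than half of a compound's replicate wells show inhibition beyond 50%, single wells judged on their own value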;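 further: signal counts dimethyl H3K9 product captured on neutravidin plate; 0% = median of DMSO wells and 100% = 0.3 times that DMSO median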
Target sequence (Q9H3R0 1-420 limits assumed): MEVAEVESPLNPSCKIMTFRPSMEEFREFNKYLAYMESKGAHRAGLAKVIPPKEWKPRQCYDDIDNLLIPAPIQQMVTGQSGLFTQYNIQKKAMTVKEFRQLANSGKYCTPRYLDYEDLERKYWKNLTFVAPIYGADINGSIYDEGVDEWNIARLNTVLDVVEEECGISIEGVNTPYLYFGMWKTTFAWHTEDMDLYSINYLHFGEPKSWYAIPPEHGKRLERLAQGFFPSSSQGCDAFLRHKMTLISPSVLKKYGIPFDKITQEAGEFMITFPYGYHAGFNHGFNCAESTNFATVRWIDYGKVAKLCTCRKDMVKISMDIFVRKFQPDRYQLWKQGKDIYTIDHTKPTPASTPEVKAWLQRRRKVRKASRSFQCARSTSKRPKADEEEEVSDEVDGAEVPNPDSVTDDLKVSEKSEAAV
DAX1 inh-2 – DAX1 (NR0B1) inhibition, primary screen; HEK293T StAR-luciferase reporter, SF-1/DAX-1 repression relief; 1.1% of 370,000 active; inhibition, % at 6.8 µM;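 active means inhibition above the mean over all tested compounds plus 3 SD, cut at about 3.6% in these data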;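 further: 0% = DAX-1 cells with DMSO and 100% = cells lacking DAX-1 with DMSO; higher inhibition means more luminescence from relief of DAX-1 repression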
NR2E3 ag-2 – NR2E3 (human) agonism; Q9Y5X4; GST-NR2E3/biotin-RetCOR TR-FRET, 1536-well; inhibition of corepressor binding, % at 4.78 µM; 0.12% of 320,000 active;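 active means percent inhibition above the cutoff of mean plus 3 SD of all tested compounds, set per screening campaign, cut at about 20% in these data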;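 further: 0% = DMSO wells and 100% = biotin wells as full block of FRET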
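System: GST-tagged NR2E3 plus biotinylated RetCOR corepressor; Buffer or medium: pH 7.5 Tris-based buffer; Probe or stimulus: RetCOR corepressor, biotinylated, 7 nM; Doses: compound at 4.8 µM, single dose; Schedule: 5 h incubation at 4 °C; Technique: time-resolved FRET; Evaluation: percent inhibition of TR-FRET ratio; Replication: one well per compound, singlicate testing.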
SMARCA2 conf – confirmation of SMARCA2 (BRM) function activators | shares compounds with SMARCA2 act | MG213 cells, MMTV-luciferase with dexamethasone, luminescence, overnight; MG213 cells expressing E1A, Rb sequestered; DMSO wells 0%, reference activator 100% | activation, % at 9.1 µM | 30% of 3,500 active | AID 652260;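 active means activation above its plate's cutoff, the mean activation of tested wells plus 3 SD, cut at about 7.9% in these data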
GAL4-VP16 Luc – counter-screen for SMARCA2 activators: GAL4-VP16 luciferase reporter activation; AID 686939; shares compounds with SMARCA2 act; activation, % at 9.1 µM; 41% of 3,500 active; HEK293 GAL4-VP16 pG5luc reporter, luciferase luminescence; scaled: DMSO wells 0%, SAHA wells 100%;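 active means activation above the solvent-only control well mean plus 3 SD, averaged across control plates, cut at about 5.2% in these data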
Starred values were filed as active, the others as inactive; . = no result given.

SMILES | DAX1 inh-1 | SMARCA2 act | NR2E3 ag-1 | JMJD2C inh | DAX1 inh-2 | NR2E3 ag-2 | SMARCA2 conf | GAL4-VP16 Luc
NC(=NCCc1c[nH]c2ccccc12)NC(=O)OCc1ccccc1 | . | -1.8 | . | . | -0.9 | . | . | .
O=C(NC1CCN(Cc2ccccc2)CC1)c1cccc(OC(F)F)c1 | 0.2 | 10.2* | -10.2 | -27.2 | 0.8 | 0.4 | 6.0 | 0.1
N#Cc1c(-c2ccc(Cl)cc2)cc(-c2ccccc2)nc1SCC(=O)O | 0.2 | -0.7 | 18.2 | 2.5 | 0.2 | 5.6 | . | .
O=C(Nc1c(-c2ccc(F)cc2)nc2ncccn12)c1ccccc1 | . | -0.6 | . | . | -0.7 | . | . | .
O=C(c1cc(-c2ccc(Br)cc2)on1)N1CCCCCC1 | 1.7 | 9.4* | -113.1 | 3.2 | 1.0 | 2.4 | 3.7 | 5.7*
Cc1ccc(Cc2c(-c3ccccc3)nc3c(Cl)cc(C(F)(F)F)cn23)cc1 | . | -0.1 | 12.3 | . | 0.6 | . | . | .
COc1nc(N=C(N)N)nc2ccc(C)cc12 | . | 8.8* | . | -12.9 | 1.4 | -3.6 | 42.8* | 1.9
Oc1ccc(NC(=S)N=Nc2c(O)[nH]c3ccccc23)cc1 | 0.1 | 9.7* | -67.1 | -6.1 | 0.6 | 1.7 | 4.4 | 14.7*
CCCCCCCCN1C(=O)[C@@H](CC(=O)N2CCCCC2)C[C@@]2(C(=O)OC)C1=C[C@H](COCc1ccccc1)O[C@@H]2C | . | -1.6 | . | . | -0.5 | . | . | .
O=C(CSc1nc2ccccc2nc1N1CCCCC1)N1CCN(S(=O)(=O)c2ccccc2)CC1 | . | -6.9 | . | . | -1.1 | . | . | .
C/C=C/C=C/C(=O)N1C[C@H](C)N(C)C[C@H]1C | . | 7.3 | . | . | -0.4 | . | . | .
Cc1ccccc1C1c2[nH]c3ccccc3c2CCN1C(=O)c1ccc(=O)n(C)n1 (stereo not drawn) | 2.6 | 9.6* | -34.6 | -0.5 | -0.2 | 3.8 | 1.5 | 0.6
COc1ccc(/C=C/C(=O)c2c(C)nc3ccccn23)cc1 | 3.8 | 9.7* | -7.4 | -3.3 | 1.5 | -1.1 | 6.2 | 10.1*
C=CCNC(=S)N/N=C(\C)c1ccc(OC)cc1 | -0.9 | -3.1 | 36.5 | -0.5 | -0.5 | 4.7 | . | .
O=C(NC1CCCCN(Cc2ccc(Cl)cc2)C1=O)c1cccc(C(F)(F)F)c1 (stereo not drawn) | . | -2.9 | . | . | -0.8 | . | . | .
COc1ccc(-c2nnc(SCC(=O)Nc3cccc(Cl)c3)o2)cc1 | 2.0 | 11.5* | -35.1 | 4.5 | 1.2 | 1.8 | 0.8 | 7.2*
COc1ccc(NS(=O)(=O)/C=C/c2ccccc2)cc1 | 2.6 | 8.6* | 8.8 | 3.2 | 0.7 | -2.9 | -1.9 | 1.5
COc1ccc(-n2c(SCC(=O)Nc3cc(C)c(NC(=O)c4ccccc4)cc3OC)nnc2-c2ccco2)cc1 | . | -6.1 | . | . | -3.1 | . | . | .
COc1ccc(-c2cc(NC=O)c3ncc(-c4ccc(OC)c(OC)c4)n3c2)cc1 | . | 2.1 | -29.2 | . | -4.5 | . | . | .
COc1ccccc1NC(=O)C(=O)/C=C(\O)c1ccccc1 | 1.2 | 10.3* | -31.0 | -5.5 | 0.7 | -2.3 | -1.0 | 0.3
COc1ccc(-c2csc(NC(=O)c3c(OC)cccc3OC)n2)cc1 | -0.6 | -4.5 | -33.6 | 0.0 | 0.3 | 1.8 | . | .
Cc1ccc(N(C(=O)CNC(=O)c2ccco2)C(C(=O)NC2CCCCC2)c2cccnc2)cc1C (stereo not drawn) | -1.3 | 0.5 | -20.2 | 8.7 | 0.1 | -0.8 | . | .
C=CCc1ccc(OCCCCN2CCC(C)CC2)c(OC)c1 | -0.9 | 12.1* | 24.5 | 26.5 | -0.8 | -3.1 | -5.6 | 3.0
COc1ccc(C2=Nc3ccccc3N(C(=O)c3ccncc3)C2C(=O)NC(C)(C)C)cc1 (stereo not drawn) | . | 16.4* | . | . | 2.6 | . | -1.7 | 0.8
O=C(Nc1ccc(F)cc1)OCc1cn(Cc2ccc(C(F)(F)F)cc2)nn1 | . | -2.1 | . | . | -0.2 | . | . | .
SMILES | DAX1 inh-1 | SMARCA2 act | NR2E3 ag-1 | JMJD2C inh | DAX1 inh-2 | NR2E3 ag-2 | SMARCA2 conf | GAL4-VP16 Luc
Cc1ccc(C(=O)N2CCCC(C(F)(F)F)C2)cc1S(=O)(=O)N1CCOCC1 (stereo not drawn) | 0.0 | 8.0* | -16.4 | 3.5 | 1.3 | 1.6 | -0.8 | 0.0
COCCCN1C(=O)[C@H](CC(=O)N2CCSCC2)[C@]2(C(=O)OC)CCCCC=C12 | . | -3.8 | . | . | -0.4 | . | . | .
Cc1ccc(-c2nnc(/C=C/c3ccccc3)o2)cc1 | 0.3 | 9.1* | -87.7 | 11.2 | 2.0 | 0.7 | 7.4 | 10.1*
COc1ccc(C(=O)Nc2ccc3ccccc3c2)cc1 | -6.1 | 4.2 | -115.5 | -5.1 | 2.5 | 0.9 | . | .
C[N+]1=C(N)N[C@@]2(C=C3CCCCC3n3c(=O)n(-c4ccccc4)c(=O)n32)C1 (stereo partly drawn) | . | -5.2 | . | . | -0.6 | . | . | .
O=C(CCc1nc(-c2ccccc2F)no1)NCCc1cccc(F)c1 | . | -7.0 | . | . | -0.6 | . | . | .
Cc1ccc(-c2nnc(NC(=O)c3ccco3)s2)cc1 | 1.3 | 9.2* | -56.6 | 2.0 | 0.4 | 4.2 | 12.7* | 12.1*
Cc1ccc2nc(NC(=S)NC(=O)c3ccco3)sc2c1 | 5.2* | 17.0* | -90.4 | 2.1 | 1.4 | 0.9 | 9.5* | 15.1*
CCOCCCNC(=O)C(c1ccccc1)N(Cc1cccs1)C(=O)CNC(=O)c1ccccc1 (stereo not drawn) | -2.0 | 8.7* | -0.7 | 8.2 | -1.4 | 0.0 | -2.7 | 0.6
COc1ccc(S(=O)(=O)N2CCCCCC2)cc1C(=O)OCC(=O)NC1CCS(=O)(=O)C1 (stereo not drawn) | -0.4 | 1.3 | -17.9 | -9.3 | -0.3 | . | . | .
CN(C)c1ccc(Cc2ccc(N(C)C)cc2)cc1 | -0.3 | -0.9 | -5.9 | . | -2.6 | . | . | .
O=C(Nc1ccccc1)NC1CCCCCCC1 | . | 11.9* | -80.4 | -4.2 | 0.7 | 0.3 | 5.0 | 3.8
CCCC[C@@H](CCCc1ccc(F)cc1)CCC(=O)N(c1ccccc1)c1ccccc1 | . | 0.1 | . | . | 0.1 | . | . | .
CSc1nsc(SCC(=O)Nc2ccc(C(C)=O)cc2)n1 | 3.4 | 13.1* | -110.0 | 5.7 | 2.5 | -1.8 | 5.3 | 10.3*
Nc1ccc2cc3ccc(N)cc3nc2c1 | . | 42.8* | . | . | -1.8 | . | -11.4 | -2.3
CCOC(=O)C1(C(F)(F)F)N=C(C(F)(F)F)Nc2ccccc21 (stereo not drawn) | 0.9 | 9.8* | 5.1 | 2.8 | -0.5 | 0.5 | -0.5 | 0.1
Cc1cc2ccccn2c1C(=O)Nc1cccc(Cl)c1 | 2.2 | 8.1* | -54.3 | -6.2 | 0.9 | -1.1 | 4.9 | 3.4
CN(C(=O)c1cc(-c2ccccc2)on1)C1CCCCC1 | 3.3 | 9.1* | -162.7 | -10.2 | 2.8 | -6.8 | 11.1* | 9.3*
CCCOc1cccc(/C=N/NC(=O)c2csc(C)c2C)c1 | 1.6 | 12.7* | -29.2 | -4.5 | 0.1 | -0.8 | 1.7 | 2.1
